Only some compounds are listed: those with a hit (about 4.1% of all), similar ones and a draw of the others.
SMARCA2 act: SMARCA2 (BRM) function activators, primary screen, cell-based, luminescence, high throughput. MG213 cells, MMTV-luciferase reporter, dexamethasone, overnight. activation, % at 9.1 µM. actives 1% (n = 370,000). AID 652017, 2013; in the data active = activation above about 7.8%;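 also: 0% = vehicle wells and 100% = reference activator wells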
TbMetRS inhib: T. brucei MetRS inhibitors, primary screen, biochemical, luminescence; methionyl-tRNA synthetase (Trypanosoma brucei brucei); purified T. brucei MetRS, ATP depletion, Kinase-Glo luminescence; inhibition, % at 11.9 µM; actives 0.4% (n = 360,000);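 active = inhibition above a per-plate cutoff of the control wells' mean inhibition plus 3 SD, cut at about 5.5% in these data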;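 also: 0% = DMSO wells median and 100% = median of wells with control inhibitor compound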
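Material: T. brucei methionyl-tRNA synthetase, purified; reagent: substrates ATP, L-methionine and bulk Escherichia coli tRNA; dosing: 11.9 µM single point; timing: 15 min plus 2 h at 25 °C; detection: luminescence of leftover ATP; evaluation: % inhibition; control set: DMSO-only wells as low control; replicates: singlicate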
AHR activator: AHR activators, primary screen, cell-based, luminescence, luciferase reporter, human. Aryl hydrocarbon receptor (Homo sapiens), P35869. AHR-responsive luciferase reporter cells. activation, % at 5 µM. actives 2.5% (n = 320,000); in the data active = activation above about 47%;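 also: 0% = vehicle wells and 100% = reference agonist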
H9c2 TAG inh: inhibitors of triacylglycerol accumulation, primary screen, cell-based, uHTS, fluorescence, H9c2. H9c2 cells, Nile Red lipid (TAG) fluorescence; cells loaded with 200 µM oleic acid. inhibition, % at 12.5 µM. actives 0.66% (n = 230,000);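 active = pattern-corrected inhibition of lipid staining of at least 50% with the nuclear-stain viability signal not falling by more than 50%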;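 also: 0% = DMSO wells and 100% = triacsin C control wells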
Efflux pump mplx: inhibitors of Candida efflux pumps in yeast, primary screen, S. cerevisiae, Nile Red, multiplex. S. cerevisiae Candida pump triplex. actives 0.44% (n = 330,000). AID 485275, 2010. inhibition, % at 10 µM;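 active = plate passing quality check with inhibition over a set limit, or well fluorescence over plate mean plus 4 SD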;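 also: Nile Red retained in pooled yeast measured as flow cytometry median fluorescence; 0% = buffer negative control and 100% = Enniatin B positive control; higher means more Nile Red kept so more efflux inhibition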
An asterisk follows results filed as active; x = not tested or not shown.

SMILES	SMARCA2 act	TbMetRS inhib	AHR activator	H9c2 TAG inh	Efflux pump mplx
Cc1ccc(S(=O)(=O)N2CCCC(C(=O)NCCN3CCC(Cc4ccccc4)CC3)C2)cc1 (centres undefined)	-6	x	x	x	x
NC(=NCCc1c[nH]c2ccccc12)NC(=O)OCc1ccccc1	-2	x	x	x	x
O=[N+]([O-])c1cc(-c2cnc3ccccc3n2)ccc1Cl	3	0	30	-2	0
Cc1cc(C)cc(OCC(=O)Nc2nc(-c3cccnc3)cs2)c1	0	0	66*	6	0
C[C@@H]1C=CCCO[C@]12C(=O)N(CC1CC1)c1cccc(Br)c12	5	x	x	x	x
O=C(c1ccc(COc2ccccc2Cl)o1)N1CCN(c2ccccc2)CC1	7	0	-1	-11	0
CCn1cc(Br)c(C(=O)Nc2ccc(OC)cc2)n1	4	-1	24	x	0
Cc1ccc(-c2nnc(-c3ccc4c(c3)OCO4)o2)cc1	6	-1	79*	-2	0
O=C(/C=C/c1ccc(Cl)cc1)NCCc1ccccc1	5	0	6	-8	0
COCCCNc1ncnc2ccc(C)cc12	-2	0	20	-34	0
CC(NC(=O)/C=C/c1ccco1)c1nc2ccccc2n1Cc1ccccc1F (centres undefined)	-3	0	0	x	0
COc1ccc(OC)c(Nc2ncnc3sc(-c4ccccc4)cc23)c1	-2	-1	69*	x	0
COc1ccc(CCn2c(-c3ccc(C(C)(C)C)cc3)n[nH]c2=S)cc1OC	7.9*	-1	5	0	0
O[C@@H]1C[C@H](c2ccc(Cl)cc2)N(CC2CCCCC2)C[C@H]1n1cc(C2CC2)nn1	7.9*	-1	x	-17	x
COc1ccc(-c2nnn3c2Cn2c4ccccc4c(=O)n2[C@@H](C(C)C)C3)cc1	-4	x	x	x	x
COc1ccc(C)cc1Nc1n[n+](-c2ccccc2)c(-c2ccc(SC)cc2)s1	3	0	73*	-5	0
Cc1c(C(=O)Nc2ccc(F)cc2)c2ccccn2c1CCc1ccncc1	1	-1	90*	3	0
O=C(CCCCCNC(=O)c1ccccc1)N=Nc1c(O)[nH]c2c(Br)cc(Br)cc12	x	x	4	x	0
CCCCN1C(=O)N2Cc3cc(OC)ccc3C2CS1(=O)=O (centres undefined)	3	x	x	x	x
COCCN1Cc2cccc(C(=O)Nc3ccc(-c4nc5ccccc5[nH]4)cc3)c2C1=O	-1	-1	-11	x	0
CCN(CC)c1ccc(N=Cc2ccc([N+](=O)[O-])o2)cc1	1	0	12	52*	1
O=[N+]([O-])c1ccc(N=Nc2ccc(O)c3ccccc23)cc1	x	0	x	56*	x
Cc1cc(N)n2ncc(-c3ccc(F)cc3)c2n1	0	0	45	13	0
O=C(c1cc(F)cc(F)c1)N1CCCC(c2nc(-c3cccs3)no2)C1 (centres undefined)	-3	x	x	x	x
CCOC(=O)c1cnc(/N=C/N(C)C)s1	7.9*	0	2	4	0
SMILES	SMARCA2 act	TbMetRS inhib	AHR activator	H9c2 TAG inh	Efflux pump mplx
C=C(C)Cn1c(SCC(=O)N/N=C(\C)c2ccc(Br)cc2)nnc1-c1ccc(Br)cc1	-4	x	x	x	x
Cc1cc(C)cc(N(CC(=O)NC2CCC(C)CC2)S(=O)(=O)c2ccc(Br)s2)c1 (centres undefined)	-1	x	x	x	x
Cn1/c(=N/NC(=O)c2ccccc2Br)sc2ccccc21	4	1	48*	11	0
Cc1ccc(CONC(=O)c2ccc(Cl)cc2)cc1	1	0	73*	-7	0
Cc1cc(-c2ccccc2)nc2cc(C(=O)NCCCn3ccnc3)nn12	x	-1	66*	x	0
COC(=O)[C@]12C=CCN1[C@@H](c1ccc(Cl)cc1)c1c(c3ccccc3n1S(=O)(=O)c1ccc(C)cc1)C2	-5	x	x	x	x
COc1ccc(OC)c(/C=N/Nc2cc(C)nc(N3CCOCC3)n2)c1	-2	0	68*	8	0
COC(=O)C1CN(Cc2cn(Cc3ccc(C)cc3)nn2)CCS(=O)(=O)N1Cc1ccccc1 (centres undefined)	1	x	x	x	x
